Assay: Toxicity liver stage against HepG2, at 10uM
Type: cell-based
Parameters: test concentration 10 uM, cell line HepG2-A16-CD81EGFP
Details: human, HepG2-A16-CD81EGFP cells; read-out: INHIBITION
Procedure, shortened: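 Uninfected HepG2-A16-CD81EGFP cells, 3 × 10^3 per well, 1536-well, plated on prespotted compound at 10 μM final, parasite-free screening media added to match infected plates; puromycin 10 μM positive, DMSO 0.5% negative; run in parallel with 48 h PbLuc assay at 37 °C, 5% CO2; viability by CellTiter-Glo luminescence, normalized to controls.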

Row | SMILES | cytotoxicity at 10 µM
1 | O=C(CCn1ccccc1=O)Nc1ccc(I)cc1 | 7.27%
2 | CC(C)OCCNC(=O)C1CCC(=O)N(C2CCCC2)C1 (stereo unspecified) | -12.5%
3 | CCCc1cncnc1N1CCC2(CCC(=O)N(CCCO)C2)CC1 | 2.8%
4 | O=C1CN(CCCNC(=O)Nc2cccc(Cl)c2F)CCN1 | 15.2%
5 | COc1cccc(-c2n[nH]c3c2CN(C(=O)c2oc(C)cc2C)CC3)c1 | -3.17%
6 | COc1ccc(N2CCN(Cc3nc(CSC)no3)CC2=O)cc1 | 1.44%
7 | CCCc1cc(NCCN2CCNC2=O)n2nccc2n1 | -6.42%
8 | CC(C)CC(NC(=O)c1cc(C2CC2)n[nH]1)c1ncnn1C (stereo unspecified) | 4.93%
9 | Cn1ccnc1-c1nc2cc(S(=O)(=O)N3CCCC3)ccc2n1C | 5.05%
10 | Cn1cc(Cl)c(C(=O)N2CCC(N3CCc4ccccc4C3)CC2)n1 | -2.27%
11 | CCc1noc(CN(CC)Cc2cc3cc(C)ccc3[nH]c2=O)n1 | 2.7%
12 | CN(Cc1ccccc1)S(=O)(=O)N1C[C@H](C2CC2)[C@@H](N)C1 | -159%
13 | Cc1ccc(OC2(C(=O)O)CCN(C/C=C/c3ccco3)CC2)cc1 | -14.4%
14 | Cc1nc(O)cc(CN2CC=C(c3cnn(-c4ccccc4)c3)CC2)n1 | -10.5%
15 | Cn1cnnc1CN1CCC2(CCC(=O)N(Cc3ccccn3)C2)CC1 | 7.82%
16 | COCCCN1CCC(c2nc3c([nH]2)CC(C)(C)CNC3=O)C1 (stereo unspecified) | 0.0531%
17 | CN(CC(=O)N1CC(Oc2ccccc2Cl)C1)Cc1ccncc1 | -2.67%
18 | CCN(Cc1noc(C)n1)C(=O)CCc1scnc1C | 2.13%
19 | O=C(Nc1nncs1)N1CCCN(C2CCCCC2)CC1 | 1.48%

Row | SMILES | cytotoxicity at 10 µM
20 | O=C(NCc1cc2n(n1)CCCNC2)C1(c2ccc(Cl)cc2)CCC1 | -9.72%
21 | CCCc1nc(C)cc(N2CCC3(CCC(=O)N(CC(N)=O)C3)CC2)n1 | -8.38%
22 | CCN1CCN(CC(=O)N2CCOC(Cc3ccc(OC)cc3)C2)CC1 (stereo unspecified) | -2.77%
23 | COc1cc(CNC2CCc3nc(C)nn3C2)cc2c1OCO2 (stereo unspecified) | -11.6%
24 | COc1ccccc1OCCNC(=O)CN1CCc2cncnc2C1 | -15.6%
25 | CN(CCCc1cc(-c2ccccc2)no1)S(C)(=O)=O | -14.4%
26 | c1ccc2oc(CCCN3CCCCC3Cn3cncn3)nc2c1 (stereo unspecified) | -10.2%
27 | Cc1nc(C)n(CC2CCCN(Cc3cccc(C(N)=O)c3)C2)n1 (stereo unspecified) | -29%
28 | CC(C)c1nc(C2CCCN(C(=O)CCc3cscn3)C2)no1 (stereo unspecified) | -17.2%
29 | c1ccc(-c2nnc(CNC3CCCN(c4cccnn4)C3)o2)cc1 (stereo unspecified) | -9.45%
30 | COc1ccc(NC(=O)NC(C)Cc2ccco2)cn1 (stereo unspecified) | -3.54%
31 | Cc1noc(C)c1CN1CCC(c2ccnn2CCO)CC1 | -9.73%
32 | Cc1nnc2n1CCN(CCCS(=O)(=O)c1ccccc1)C2 | -11.2%
33 | Cc1ccc(N(C)S(=O)(=O)c2cc(C(=O)O)cs2)c(C)c1 | 1.82%
34 | CC(Cn1cccn1)NC(=O)N1CCN(Cc2ccco2)CC1 (stereo unspecified) | -20.6%
35 | CN(CCNC(=O)NCc1ccsc1)C1CCCC1 | -12.4%
36 | Cc1cnn(CC2CN(Cc3nc4ccccc4n3C)CCO2)c1 (stereo unspecified) | 0.338%
37 | CC(C)Cc1cc(C(=O)NCCn2nc3ccccn3c2=O)[nH]n1 | -16.3%
38 | c1coc(-c2nc(CN3CCn4c(nnc4C4CC4)C3)cs2)c1 | -4.64%

Row | SMILES | cytotoxicity at 10 µM
39 | COc1cccc(CNC(=O)CN2CCCCC2Cn2cccn2)c1 (stereo unspecified) | 2.77%
40 | O=C(N1CCCC1)N1CCc2c(CNc3ncccn3)cncc2C1 | 3.97%
41 | COc1ccc(C(C)NCc2c[nH]nc2C)cc1OC (stereo unspecified) | -3.75%
42 | c1snnc1CN1C[C@H]2CCC[C@@H](CN3CCOCC3)[C@H]2C1 | -116%
43 | CN(C)[C@@H]1CCN(c2ncc(F)cn2)[C@H]1Cc1ccncc1 | -1.96%
44 | O=C(c1cscn1)N1CC[C@@H]2[C@@H]1CCN2CC1CCOCC1 | 5.3%
45 | Cn1cccc1CN1CCC2(CCCN(C(=O)c3cccnc3)C2)CC1 | -147%
46 | O=C(Nc1ccccc1)C1CN(CC2CCOCC2)CC12CCOCC2 (stereo unspecified) | 1.65%
47 | COCC1CN(Cc2sccc2C)Cc2nnn(CC3CC3)c21 (stereo unspecified) | 4.35%
48 | CC(C)N1CCC2(C=C(C(=O)N(C)C)c3ccccc32)CC1 | 1.24%
49 | CC(=O)N1C(CN2CCCC2)C[C@@H]2CN(C(=O)c3ccoc3)CC[C@@H]21 (stereo partly specified) | -0.655%
50 | COC1CC2(CCN(Cc3nccn3C)CC2)C1 | -133%
51 | CC(C)NC(=O)N1CC[C@H]2[C@H]1CCN2c1ncccn1 | -0.155%
52 | CC(=O)N1CCS(=O)(=O)[C@@H]2CCN(CC(C)C)CC[C@@H]21 | -142%
53 | Cn1nc(Cn2cccn2)c2c1CN(Cc1ccsc1)C2 | -148%
54 | CN(C)CC1CN(C(=O)CCc2ccccc2)Cc2nccn2C1 (stereo unspecified) | -121%
55 | CC(C)CNC(=O)[C@H]1C[C@H]2CN(C(=O)NCC3CCCCC3)C[C@@H]1O2 | -4.81%
56 | CN1C(=O)[C@@H]2CC[C@H]1CN(C(=O)Nc1cccc3ccccc13)C2 | -2.69%
